The list is not random: actives were taken first. Their share in the collection is about 9.6%.
MT stabilize HCS: microtubule stabilization, imaging screen. % tubulin-high responders, % at 10 µM. AID 2205. 0.83% of 200,000 active. HeLa tubulin immunostaining HCS, 24 h; share of cells brighter than vehicle mean+2SD;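 active means plate Z-score above 3 for both tubulin-high and condensed-nucleus cell shares, with cell loss under 80%, at 10 µM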;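 further: anti alpha tubulin signal scored within the nucleus-defined area of each cell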
Ba/F3 V617F tox: lowers viability of Ba/F3 cells expressing EpoR and JAK2V617F. ATP luminescence. AID 1446. 1.1% of 220,000 active. inhibition, % at 5.6 µM;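 active means inhibition above the campaign mean plus 3 SD over all tested compounds, cut at about 24% in these data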;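 further: cytokine-independent growth of Ba/F3 cells driven by EpoR plus mutant JAK2; 0% = DMSO-treated cells and 100% = JAK inhibitor I control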
BaF3 parental: parental Ba/F3 viability inhibition as JAK2V617F counter-screen. CellTiter-Glo ATP luminescence. inhibition, % at 5.6 µM. 1.1% of 220,000 active. AID 1486;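 active means inhibition above a per-campaign cutoff, the mean inhibition of all tested compounds plus 3 SD, cut at about 27% in these data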;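 further: 0% = DMSO wells and 100% = JAK Inhibitor I control wells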
bCat nuc transl: modulators of beta-catenin nuclear translocation. AID 1665. 0.3% of 190,000 active. nuclear translocation activity, % at 5 µM. HeLa beta-catenin nuclear translocation, immunofluorescence imaging;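 active means nuclear translocation activity above 50% at 5 µM, with a well cell count of 50 or more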;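 further: per-cell ratio of nuclear to cytoplasmic median beta-catenin stain intensity; plate controls were DMSO negative control for no effect and GSK-3 inhibitor IX positive control for full effect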
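Test system: human HeLa cell line; Doses: 5 µM primary, 0.02–20 µM confirmation; Incubation: 24 h compound exposure, 37°C; Detection: beta-catenin immunofluorescence imaging with DAPI; Read-out: beta-catenin nuclear/cytoplasmic ratio, % activation.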
APP 5UTR inh: APP translation inhibition; SH-SY5Y APP 5'UTR-luciferase reporter, luminescence; inhibition, % at 2 µM; 0.82% of 190,000 active; AID 1285;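 active means inhibition above a set limit, derived from the sample mean plus 3 SD, cut at about 45% in these data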
L major viab: Leishmania major promastigote growth inhibition | Leishmania major promastigotes, resazurin fluorescence viability | inhibition, % at 10 µM | 9% of 200,000 active | AID 1063; in the data active means inhibition above about 50%;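 further: promastigotes grown with compound for 44 hours at 28 °C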
* marks the source's active call; other numbers are inactive results.

Screening CCOC(=O)c1c(C(C)(C)C)oc2ccc(O)cc12 returned MT stabilize HCS 3, Ba/F3 V617F tox 0, BaF3 parental 0, bCat nuc transl -1, APP 5UTR inh 3 and L major viab 100*.
Screening Cc1ccc(OCC(O)CN2CCN(Cc3ccc4c(c3)OCO4)CC2)c(C)c1 (stereo not drawn) returned MT stabilize HCS 2, Ba/F3 V617F tox -2, BaF3 parental 2, bCat nuc transl -5, APP 5UTR inh 9 and L major viab 87*.
For CS(=O)(=O)N1CCC(Oc2ccccc2C(=O)N2CCNC(=O)C2)CC1 the results were MT stabilize HCS 3, Ba/F3 V617F tox -2, BaF3 parental 4, bCat nuc transl 2, APP 5UTR inh 16 and L major viab -2.
CC(=O)Nc1cc[n+](C(C)C(=O)c2ccc(Cl)cc2)cc1 (stereo not drawn) was read as MT stabilize HCS 3, Ba/F3 V617F tox 9, BaF3 parental 15, bCat nuc transl -2, APP 5UTR inh -25 and L major viab -8.
O=C1NC(c2ccccc2)=C(c2ccc3ccccc3n2)C(c2ccc(F)cc2)N1 (stereo not drawn) was read as MT stabilize HCS 2, Ba/F3 V617F tox -2, BaF3 parental 5, bCat nuc transl 0, APP 5UTR inh 2 and L major viab 38.
`Cc1cccc(N2CCN(CCNC(=O)c3cc4c(s3)CS(=O)(=O)C4)CC2)c1C` gave MT stabilize HCS 3, Ba/F3 V617F tox 0, BaF3 parental 8, APP 5UTR inh -6 and L major viab 99*.
Screening CCOC(=O)CNC(=O)C(NC(=O)C1CCC(C)CC1)C(C)CC (stereo not drawn) returned MT stabilize HCS 3, Ba/F3 V617F tox 2, BaF3 parental 9, APP 5UTR inh 11 and L major viab -7.
`COc1c(C)cccc1C(=O)Nc1ccc(N2CCN(S(C)(=O)=O)CC2)cc1` gave MT stabilize HCS 5, Ba/F3 V617F tox -4, BaF3 parental -1, bCat nuc transl -6, APP 5UTR inh -35 and L major viab -1.
For Cc1ccc(NC(=O)c2ccc(NCC3CCCO3)c([N+](=O)[O-])c2)cc1Cl (stereo not drawn) the results were MT stabilize HCS 1, Ba/F3 V617F tox -2, BaF3 parental 4, bCat nuc transl -3, APP 5UTR inh -7 and L major viab -2.
For CCNC(=S)NNC(=O)c1cc(-c2cccc(OC)c2)nc2ccccc12 the results were MT stabilize HCS 2, Ba/F3 V617F tox -1, BaF3 parental 6, bCat nuc transl -1, APP 5UTR inh 18 and L major viab 12.
`CN1/C(=C\C(=O)c2cccc(S(=O)(=O)N3CCCCC3)c2)C(C)(C)c2ccccc21` gave MT stabilize HCS 3, Ba/F3 V617F tox -2, BaF3 parental -2, APP 5UTR inh -3 and L major viab 99*.
`COc1ccc(N2CCc3c(C)nc4c(OC)cc(OC)cc4c32)cc1` gave MT stabilize HCS 3, Ba/F3 V617F tox 5, BaF3 parental 6, bCat nuc transl 0, APP 5UTR inh -9 and L major viab 100*.
Screening O=C(C1CCN(C2CCN(CC3CC=CCC3)CC2)CC1)N1CCOCC1 (stereo not drawn) returned MT stabilize HCS 0, Ba/F3 V617F tox -1, BaF3 parental 8, bCat nuc transl -2, APP 5UTR inh -17 and L major viab 76*.
`CC(C)CNC(=O)c1ccc(NC(=O)c2cccs2)cc1` gave MT stabilize HCS 1, Ba/F3 V617F tox -4, BaF3 parental 3, APP 5UTR inh -9 and L major viab 52*.
Screening COc1ccccc1N1CCN(C(CNS(=O)(=O)c2ccc(C)cc2)c2cccnc2)CC1 (stereo not drawn) returned MT stabilize HCS 3, Ba/F3 V617F tox 3, BaF3 parental 6, bCat nuc transl -11, APP 5UTR inh 18 and L major viab 96*.
Screening Cn1c(=O)n(C)c2cc([N+](=O)[O-])c(N3CCN(CCO)CC3)cc21 returned MT stabilize HCS 4, Ba/F3 V617F tox 2, BaF3 parental 7, bCat nuc transl -4, APP 5UTR inh 13 and L major viab 1.
COC(=O)c1cccnc1-n1c(=O)c2cccnc2n(Cc2ccc([N+](=O)[O-])cc2)c1=O was read as MT stabilize HCS 6, Ba/F3 V617F tox 1, BaF3 parental 7, bCat nuc transl -1, APP 5UTR inh 3 and L major viab -8.
Screening Cc1cc(C)n(-c2nc3ccccc3nc2N2CCN(S(=O)(=O)c3ccc4ccccc4c3)CC2)n1 returned MT stabilize HCS 9, Ba/F3 V617F tox 0, BaF3 parental 5, APP 5UTR inh 6 and L major viab 54*.
For O=Cc1ccccc1OS(=O)(=O)c1ccccc1 the results were MT stabilize HCS 2, Ba/F3 V617F tox -1, BaF3 parental 7, bCat nuc transl 0, APP 5UTR inh -13 and L major viab 2.
Screening CCn1cc(C(=O)NNC(=O)c2ccc(Cl)cc2)c(=O)c2ccc(C)nc21 returned MT stabilize HCS 4, Ba/F3 V617F tox 0, BaF3 parental 7, bCat nuc transl 2, APP 5UTR inh -20 and L major viab 11.
For O=C1C=C(NCc2ccccc2)c2ccccc2C1=O the results were MT stabilize HCS 3, Ba/F3 V617F tox 4, BaF3 parental 10, bCat nuc transl 0, APP 5UTR inh 9 and L major viab 97*.
`CCN(CC)CCOc1ccc2c(c1)C(=NO)c1cc(OCCN(CC)CC)ccc1-2` gave MT stabilize HCS 3, Ba/F3 V617F tox 18, BaF3 parental 19, bCat nuc transl 0, APP 5UTR inh 33 and L major viab 100*.
For ONC(=Nc1ccc(Cl)cc1)c1ccccc1 the results were MT stabilize HCS 1, Ba/F3 V617F tox -5, BaF3 parental -1, bCat nuc transl -2 and L major viab -3.
`O=C(C1c2ccccc2Oc2ccccc21)N1CCN(c2ccc(Cl)cc2)CC1` gave MT stabilize HCS 33*, Ba/F3 V617F tox 1, BaF3 parental 4, APP 5UTR inh -9 and L major viab 12.
For N#CCCn1cc(C(=O)Nc2ccccc2Br)c(-c2cccs2)n1 the results were MT stabilize HCS 7, Ba/F3 V617F tox -2, BaF3 parental -2, bCat nuc transl 11, APP 5UTR inh -26 and L major viab -2.
For Oc1ccc(Nc2nc(NCC3CCCO3)c3ccccc3n2)cc1 (stereo not drawn) the results were MT stabilize HCS 2, Ba/F3 V617F tox -2, BaF3 parental 3, bCat nuc transl -1, APP 5UTR inh -15 and L major viab 100*.
COc1ccccc1C(=O)Nc1ccc(N2CCN(S(C)(=O)=O)CC2)cc1 was read as MT stabilize HCS 2, Ba/F3 V617F tox 0, BaF3 parental 7, bCat nuc transl 0, APP 5UTR inh -2 and L major viab 56*.
`Cc1cc(N)n(-c2ccc(S(=O)(=O)c3ccc(C(C)C)cc3)cc2)n1` gave MT stabilize HCS 4, Ba/F3 V617F tox -5, BaF3 parental 6, bCat nuc transl -1, APP 5UTR inh 14 and L major viab -9.
Screening COc1cc(C)c(Cl)cc1S(=O)(=O)NCCCN1CCOCC1 returned MT stabilize HCS 3, Ba/F3 V617F tox -4, BaF3 parental -1, APP 5UTR inh 28 and L major viab 86*.

Compound activity (PubChem)
